G6PDH counter = inhibits Leuconostoc G6PDH, flagging false hits in G6PDH-based assays; Purified L. mesenteroides G6PDH, diaphorase/resazurin coupled fluorescence, 45 min; 200,000 tested, 0.12% active; inhibition, % at 5 µM; in the data active = inhibition above about 50%
PfGluPho inh = PfG6PD (Plasmodium falciparum) enzyme inhibition; PfGluPho enzyme, NADPH resazurin-diaphorase fluorescence; inhibition, % at 20 µM; 350,000 tested, 0.78% active; AID 504690;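 active = inhibition reaching at least a set limit at 20 µM in the primary screen, cut at about 59% in these data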;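 note: 0% = DMSO wells with substrate and 100% = DMSO wells lacking glucose-6-phosphate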
HKDC1 inh = blocks human hexokinase HKDC1 activity. Q2TB90. recombinant HKDC1, G6PDH/diaphorase resazurin coupled fluorescence. inhibition, % at 20 µM. 340,000 tested, 0.16% active. AID 493160;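 active = inhibition above about 35% when tested at 20 µM, limit read from the data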;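 note: plate controls were DMSO wells with enzyme for no effect and DMSO wells lacking enzyme for full effect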
Target sequence (Q2TB90 whole entry, looked up): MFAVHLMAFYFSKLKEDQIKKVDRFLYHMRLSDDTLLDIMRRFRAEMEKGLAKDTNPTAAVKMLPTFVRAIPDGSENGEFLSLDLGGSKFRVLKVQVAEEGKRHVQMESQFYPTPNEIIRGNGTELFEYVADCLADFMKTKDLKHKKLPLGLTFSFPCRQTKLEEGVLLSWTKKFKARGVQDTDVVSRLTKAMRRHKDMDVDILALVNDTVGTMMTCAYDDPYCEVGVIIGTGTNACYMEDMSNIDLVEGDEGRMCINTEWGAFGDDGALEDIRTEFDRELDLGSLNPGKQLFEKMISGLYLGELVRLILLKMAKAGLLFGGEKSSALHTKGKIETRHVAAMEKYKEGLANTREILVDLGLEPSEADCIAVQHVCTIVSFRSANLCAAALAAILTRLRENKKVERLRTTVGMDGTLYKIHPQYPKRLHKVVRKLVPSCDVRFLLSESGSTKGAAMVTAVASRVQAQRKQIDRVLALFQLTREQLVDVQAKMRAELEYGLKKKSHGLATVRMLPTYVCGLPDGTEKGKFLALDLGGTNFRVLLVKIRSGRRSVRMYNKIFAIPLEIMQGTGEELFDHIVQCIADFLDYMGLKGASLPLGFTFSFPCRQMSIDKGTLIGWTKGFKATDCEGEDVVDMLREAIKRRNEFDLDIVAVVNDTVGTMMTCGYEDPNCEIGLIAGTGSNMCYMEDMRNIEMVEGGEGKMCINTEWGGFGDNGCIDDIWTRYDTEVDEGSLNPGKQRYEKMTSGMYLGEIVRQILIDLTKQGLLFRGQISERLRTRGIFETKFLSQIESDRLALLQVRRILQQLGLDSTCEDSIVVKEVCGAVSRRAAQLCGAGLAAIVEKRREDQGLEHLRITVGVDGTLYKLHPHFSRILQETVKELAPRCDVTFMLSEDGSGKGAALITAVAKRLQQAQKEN
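Test system: Recombinant HKDC1 (HK5) hexokinase enzyme, produced in-house | Input: HKDC1 at 5 µg/mL | Buffer or medium: Tris pH 8.0 buffer with MgCl2, Tween-20, BSA, BME | Schedule: 90 min reaction incubation at room temperature, dark | Technique: Resazurin-to-resorufin fluorescence via G6PDH and diaphorase coupling, 525/613 nm | Controls: DMSO wells with and without enzyme mix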
Diaphorase inh = diaphorase inhibition or chemical oxidation counter-screen; diaphorase resazurin-to-resorufin fluorescence, NADH, 16 min; bacterial (C. kluyveri) enzyme, not human; inhibition, % at 20 µM; 190,000 tested, 0.69% active;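 active = primary screen inhibition at 20 µM above a set limit, cut at about 50% in these data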;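 note: plate controls were DMSO with full reaction for no effect and wells lacking NADH for full effect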
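material = Clostridium kluyveri diaphorase enzyme | amount = 0.14 U/mL diaphorase, enzyme working solution | schedule = incubation 16 min, room temperature | detection = fluorescence of resorufin formed from resazurin, Ex 544/Em 590 nm | benchmarks = positive control minus NADH, DMSO neutral control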
PfG6PD confirm = confirmation of Plasmodium falciparum G6PD inhibitors; 2,400 tested, 34% active; recombinant PfGluPho, NADPH-diaphorase-resazurin fluorescence; shares compounds with PfGluPho inh; inhibition, % at 20 µM;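 active = inhibition of at least 50% at 20 µM in any single replicate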;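 note: 0% = DMSO with substrate and 100% = DMSO lacking glucose-6-phosphate substrate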
Diaph ctr 10uM = inhibits diaphorase or oxidizes, flagging false PfG6PD hits. shares compounds with PfGluPho inh. diaphorase-coupled resazurin reduction, fluorescence, NADPH 10 uM. inhibition, % at 20 µM. 820 tested, 39% active;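 active = average inhibition reaching 50% or more with the compound at 20 µM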;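 note: resorufin red fluorescence formed as diaphorase reduces resazurin using NADPH; 0% = DMSO with enzyme and 100% = DMSO without enzyme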
Diaph ctr 30uM = diaphorase inhibition or oxidation at 30 uM NADPH. shares compounds with PfGluPho inh. Diaphorase/resazurin coupled assay, resorufin fluorescence. inhibition, % at 20 µM. 820 tested, 29% active. AID 504863;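 active = inhibition averaging 50% or more, tested at 20 µM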;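 note: 0% = DMSO with enzyme and 100% = DMSO wells lacking diaphorase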
* marks the source's active call; other numbers are inactive results; x = not tested or not shown. Rows were chosen to be rich in hits. Some 1.3% of all compounds tested hit in one or more screens of this group.

SMILES	G6PDH counter	PfGluPho inh	HKDC1 inh	Diaphorase inh	PfG6PD confirm	others
O=C(CC1C(=O)Nc2ccccc2N1CC(=O)N1CCCC1)Nc1ccc(Br)cc1 (configuration not stated)	x	-3	0	x	x
O=S(=O)(Cc1ccccc1)C(CCCc1ccccc1)S(=O)(=O)Cc1ccccc1	x	8	4	x	x
O=C(NNC(=O)c1ccccc1OCc1ccccc1)c1ccccc1O	x	90*	-6	x	69*	Diaph ctr 10uM=56*;Diaph ctr 30uM=56*
Cc1cc(C)c(S(=O)(=O)c2cccc(Br)c2C)c(Cl)n1	x	69*	1	x	22
CC(C)CCN(C(=O)CCCSc1nc2ccccc2[nH]1)c1c(N)n(Cc2ccccc2)c(=O)[nH]c1=O	x	-4	-2	x	x
COc1cc(/C=N/N2CCN(C3c4ccccc4-c4ccccc43)CC2)cc(OC)c1OC	-27	-2	12	20	x
O=C(NNc1ccc([N+](=O)[O-])cc1)Nc1ccccc1	x	74*	-2	x	0
Cc1ccc2cccc(Oc3ccc([N+](=O)[O-])cc3[N+](=O)[O-])c2n1	-1	121*	-2	23	91*	Diaph ctr 10uM=94*;Diaph ctr 30uM=80*
COc1ccc(N=Cc2[nH]c3ccccc3c2O)cc1	4	59*	-1	40	15
Cc1cccc(OCC(=O)NCC(=O)N/N=C/c2c(C)[nH]c3ccccc23)c1	x	63*	-1	x	26
NC(=NCCc1ccccc1)c1cccc([N+](=O)[O-])c1	x	-8	0	x	x
C=CCOC(=O)C1=C(C)N=c2s/c(=C3\C(=O)N(CC(=O)O)c4ccccc43)c(=O)n2C1c1ccc(OC)cc1 (configuration not stated)	x	60*	2	x	-7
Cc1ccc(-n2c(N)c(C(=O)Nc3ccccc3F)sc2=S)cc1C	7	70*	-3	28	-3
CCC(=O)C(C#N)(c1ccc(OC)c(OC)c1)C(C)C (configuration not stated)	x	3	2	x	x
CCCC(C(=O)NNC(=O)c1cc(C)oc1C)c1ccccc1 (configuration not stated)	x	-3	-10	x	x
COC(=O)CCCC1=CC2=CC(=O)C(C)(OC(=O)c3cccs3)C(=O)C2=CN1Cc1ccco1 (configuration not stated)	x	73*	19	x	31
Nc1c(C(=O)NC2CCCC2)c2nc3ccccc3nc2n1/N=C/c1ccco1	-1	9	-2	17	x
O=C(CNC(=O)c1ccccc1)NCC(=O)OCC(=O)c1ccc(F)cc1	10	-10	-5	9	x
Cc1cc(=O)[nH]c(N/N=C/c2c(C)nn(-c3ccccc3)c2Cl)n1	x	86*	3	x	78*	Diaph ctr 10uM=-14;Diaph ctr 30uM=-11
CCOc1ccc(NC(=O)CN(C)C(=O)CN2C(=O)c3ccc([N+](=O)[O-])cc3C2=O)cc1OCC	x	9	-4	x	x
Cc1nn(CC(C)C)c2sc(C(=O)NC3CC(C)(C)NC(C)(C)C3)cc12	x	-14	4	x	x
CCCn1c(N)c(N(CCOC)C(=O)c2ccc(-c3ccc(Cl)cc3)o2)c(=O)[nH]c1=O	x	-2	-3	x	x
CCOC(=O)c1c(NC(=O)C(Sc2ccccc2)c2ccccc2)sc(C(=O)N(C)C)c1C (configuration not stated)	-12	79*	-5	0	0
O=C(c1ccccn1)N1CCCC(N2CCN(c3ccccc3)CC2)C1 (configuration not stated)	x	0	-7	x	x
O=C(Nc1cc(S(=O)(=O)N2CCOCC2)ccc1N1CCCCC1)c1cc(-c2ccccn2)nc2ccccc12	0	71*	-12	-2	45
SMILES	G6PDH counter	PfGluPho inh	HKDC1 inh	Diaphorase inh	PfG6PD confirm	others
Cn1c(-c2ccccc2)c(C#Cc2ccc(N)cc2)c2ccccc21	x	8	3	x	x
Cc1ccccc1Cn1nnc2c1C(=O)c1ccccc1C2=O	x	16	7	x	x
Cc1ccc(/C=C/C(=O)N2CCN(c3ncccn3)CC2)o1	-3	64*	-8	16	48
CC(C)c1nnc2n1N=C(c1ccc(Cl)cc1)CS2	x	3	-5	x	x
C[C@H](CO)N1C[C@H](C)[C@@H](CN(C)S(C)(=O)=O)OCc2cnnn2CCCC1=O	x	3	x	x	x
Cc1ccc2cccc(NS(=O)(=O)c3ccccc3)c2n1	x	139*	4	x	105*	Diaph ctr 10uM=102*;Diaph ctr 30uM=80*
COc1ccc(S(=O)(=O)Nc2cc3c4c(c2)CC(=O)N4CCC3)cc1OC	x	-6	x	x	x
O=C(Nc1ccc(N2CCCC2)c(Cl)c1)c1ccc(Br)o1	0	59*	-1	-28	4
Cc1nnc(SCC(=O)c2cc(C)n(-c3ccc4c(c3)OCO4)c2C)s1	4	98*	5	28	69*	Diaph ctr 10uM=56*;Diaph ctr 30uM=42
Nc1cc(S(=O)(=O)N2CCCCC2)ccc1N1CCCCC1	x	10	-1	x	x
CC(C)(C)c1csc(NC(=O)Cn2cnc3ccccc3c2=O)n1	-9	68*	-6	15	-4
CCOC(=O)c1sc(N/N=C/c2ccccc2)nc1C	6	66*	-5	10	23
CC(=O)OCC(=O)C1(O)CCC2C3CC(C)C4=CC(=O)C=CC4(C)C3=CCC21C (configuration not stated)	x	61*	-6	x	40
CCN(CC#CCC(O)(c1ccccc1)C1CCCC1)C(C)C (configuration not stated)	8	1	-2	9	x
Nc1nc2ccccc2n1/N=C/c1ccc(Br)cc1	-7	66*	0	3	-4
C=C1CCN([C@@H](CC(C)C)C(=O)NCCC(C)C)S(=O)(=O)c2ccccc21	x	-4	-3	x	x
CCN(CC)CCNC(=O)CCCCn1c(=S)[nH]c2c([nH]c3ccc(OC)cc32)c1=O	2	64*	-1	37	47*	Diaph ctr 10uM=-3;Diaph ctr 30uM=-8
CCOc1ccc(NC(=O)CN(C)C(=O)c2cccnc2Sc2ccccc2Cl)cc1OCC	x	6	-1	x	x
COc1cc(NCc2ccccc2)c2ncn(Cc3ccccc3)c2c1	x	66*	13	x	50*	Diaph ctr 10uM=-11;Diaph ctr 30uM=-10
Clc1ccc(Sc2oc(/C=N/n3cnnc3)cc2Br)cc1	4	50	-1	32	x
O=C(NNC(=O)c1ccccc1OCc1ccc(F)cc1)c1ccccc1O	x	120*	-6	x	70*	Diaph ctr 10uM=67*;Diaph ctr 30uM=50*
CN1CCSc2ccc(C(=O)NCc3cccc(F)c3)cc21	x	69*	2	x	-20
CCN(CC)C(=O)C1=C(C)N(Cc2ccc(OC)cc2)C(=O)C(CC(=O)NC(c2ccccc2)c2ccccc2)C1 (configuration not stated)	x	14	x	x	x
CN(c1ccccc1)S(=O)(=O)c1ccc(C(=O)NNC(=O)c2ccccc2F)cc1	x	-14	-3	x	x
COC(=O)CCC(=O)OC1(C)C(=O)C2=CN(C3CC3)C(c3ccc(OC)cc3)=CC2=C(Br)C1=O (configuration not stated)	x	72*	34	x	52*	Diaph ctr 10uM=46;Diaph ctr 30uM=49
COC(=O)CCCC1=CC2=CC(=O)C(C)(OC(=O)c3cccs3)C(=O)C2=CN1C1CCCCC1 (configuration not stated)	x	37	16	x	x

Screens as filed in PubChem BioAssay.
